Measured values reported in the M2OR odorant receptor database.

Assays:
Settings in all cases: stereoisomer not certain
OR10A3 (Homo sapiens) = target: T1, OR10A3 (Homo sapiens) (UniProt P58181)
T1 sequence (whole entry): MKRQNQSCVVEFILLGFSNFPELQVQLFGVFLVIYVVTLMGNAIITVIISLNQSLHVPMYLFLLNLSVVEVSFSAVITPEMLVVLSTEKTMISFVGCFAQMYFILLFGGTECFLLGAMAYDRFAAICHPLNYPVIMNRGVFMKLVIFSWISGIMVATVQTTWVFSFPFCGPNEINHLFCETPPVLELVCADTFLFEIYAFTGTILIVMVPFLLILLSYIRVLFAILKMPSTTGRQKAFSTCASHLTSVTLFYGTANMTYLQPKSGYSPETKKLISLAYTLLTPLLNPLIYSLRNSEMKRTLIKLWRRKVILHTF
Summary of the method: (§1)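 Transient luciferase assays in mammalian cell lines were common, though methods varied by source. The values come from published papers and their supplementary material, with extra details from the original authors when needed. Responsive refers to a measured signal the original authors judged statistically different from baseline, and non-responsive (inactive) to the remainder.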

OR10A4 (Homo sapiens) = target: T2, OR10A4 (Homo sapiens) (UniProt Q9H209)
T2 sequence (whole entry): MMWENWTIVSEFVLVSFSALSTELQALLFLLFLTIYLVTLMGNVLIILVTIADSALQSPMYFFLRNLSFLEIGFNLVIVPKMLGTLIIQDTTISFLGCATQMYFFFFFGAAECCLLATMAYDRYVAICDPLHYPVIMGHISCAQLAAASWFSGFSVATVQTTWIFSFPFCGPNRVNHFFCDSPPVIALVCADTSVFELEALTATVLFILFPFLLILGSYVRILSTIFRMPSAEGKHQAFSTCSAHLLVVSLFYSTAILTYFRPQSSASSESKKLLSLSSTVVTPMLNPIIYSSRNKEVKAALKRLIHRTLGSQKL
Summary of the method: as §1

OR10A5 (Homo sapiens) = target: T3, OR10A5 (Homo sapiens) (UniProt Q9H207)
T3 sequence (whole entry): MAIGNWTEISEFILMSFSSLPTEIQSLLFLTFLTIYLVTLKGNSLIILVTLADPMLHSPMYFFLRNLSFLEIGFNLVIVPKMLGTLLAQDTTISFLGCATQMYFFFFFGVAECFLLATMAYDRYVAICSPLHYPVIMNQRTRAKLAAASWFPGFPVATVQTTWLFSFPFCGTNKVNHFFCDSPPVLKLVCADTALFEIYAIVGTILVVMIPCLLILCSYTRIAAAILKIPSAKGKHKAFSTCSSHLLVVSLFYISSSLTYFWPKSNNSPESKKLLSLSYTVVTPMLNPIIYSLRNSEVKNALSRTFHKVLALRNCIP
Summary of the method: as §1

OR10A6 (Homo sapiens) = target: T4, OR10A6 (Homo sapiens) (UniProt Q8NH74)
T4 sequence (whole entry): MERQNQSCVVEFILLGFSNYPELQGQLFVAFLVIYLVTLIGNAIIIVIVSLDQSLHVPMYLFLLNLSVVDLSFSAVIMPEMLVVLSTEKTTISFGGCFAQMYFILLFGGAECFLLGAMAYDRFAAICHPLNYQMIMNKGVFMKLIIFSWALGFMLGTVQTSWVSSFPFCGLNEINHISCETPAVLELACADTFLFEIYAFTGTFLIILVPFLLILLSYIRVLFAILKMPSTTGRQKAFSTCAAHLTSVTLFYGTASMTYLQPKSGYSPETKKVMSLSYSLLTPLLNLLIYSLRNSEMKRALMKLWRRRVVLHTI
Summary of the method: as §1

OR10A7 (Homo sapiens) = target: T5, OR10A7 (Homo sapiens) (UniProt Q8NGE5)
T5 sequence (whole entry): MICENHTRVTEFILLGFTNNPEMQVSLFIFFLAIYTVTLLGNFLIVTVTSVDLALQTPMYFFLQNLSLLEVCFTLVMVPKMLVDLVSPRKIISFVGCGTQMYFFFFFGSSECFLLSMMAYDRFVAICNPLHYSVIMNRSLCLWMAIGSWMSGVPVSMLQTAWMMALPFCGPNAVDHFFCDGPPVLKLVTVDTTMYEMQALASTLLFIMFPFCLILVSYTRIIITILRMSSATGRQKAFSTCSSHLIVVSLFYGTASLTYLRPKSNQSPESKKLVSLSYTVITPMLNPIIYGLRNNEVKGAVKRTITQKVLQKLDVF
Summary of the method: as §1

OR10AD1 (Homo sapiens) = target: T6, OR10AD1 (Homo sapiens) (UniProt Q8NGE0)
T6 sequence (whole entry): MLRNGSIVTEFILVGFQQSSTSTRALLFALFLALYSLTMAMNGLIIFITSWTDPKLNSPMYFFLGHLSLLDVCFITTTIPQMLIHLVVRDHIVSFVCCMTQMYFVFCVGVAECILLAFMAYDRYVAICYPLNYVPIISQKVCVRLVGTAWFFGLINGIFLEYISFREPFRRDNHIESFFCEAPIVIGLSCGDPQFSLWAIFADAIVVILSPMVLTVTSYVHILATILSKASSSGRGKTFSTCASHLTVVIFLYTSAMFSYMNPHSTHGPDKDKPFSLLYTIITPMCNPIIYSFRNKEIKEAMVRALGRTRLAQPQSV
Summary of the method: as §1

OR10AG1 (Homo sapiens) = target: T7, OR10AG1 (Homo sapiens) (UniProt Q8NH19)
T7 sequence (whole entry): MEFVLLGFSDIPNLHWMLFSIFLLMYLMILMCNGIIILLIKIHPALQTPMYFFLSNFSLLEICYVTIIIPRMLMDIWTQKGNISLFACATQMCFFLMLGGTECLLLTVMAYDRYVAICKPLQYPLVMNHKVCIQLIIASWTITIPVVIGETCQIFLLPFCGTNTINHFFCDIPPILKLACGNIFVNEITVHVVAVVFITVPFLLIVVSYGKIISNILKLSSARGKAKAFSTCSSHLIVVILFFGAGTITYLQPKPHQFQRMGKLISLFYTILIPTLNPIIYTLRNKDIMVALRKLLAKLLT
Summary of the method: as §1

OR10C1 (Homo sapiens) = target: T8, OR10C1 (Homo sapiens) (UniProt Q96KK4)
T8 sequence (whole entry): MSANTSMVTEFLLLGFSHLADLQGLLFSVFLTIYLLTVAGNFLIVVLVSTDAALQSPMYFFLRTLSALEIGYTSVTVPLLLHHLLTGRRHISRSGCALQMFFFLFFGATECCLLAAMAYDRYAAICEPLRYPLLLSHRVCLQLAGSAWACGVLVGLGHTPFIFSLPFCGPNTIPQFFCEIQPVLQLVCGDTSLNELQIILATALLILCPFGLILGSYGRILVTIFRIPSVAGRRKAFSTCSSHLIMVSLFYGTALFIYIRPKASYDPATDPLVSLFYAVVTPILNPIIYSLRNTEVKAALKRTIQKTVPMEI
Summary of the method: as §1

OR10D3 (Homo sapiens) = target: T9, OR10D3 (Homo sapiens) (UniProt Q8NH80)
T9 sequence (whole entry): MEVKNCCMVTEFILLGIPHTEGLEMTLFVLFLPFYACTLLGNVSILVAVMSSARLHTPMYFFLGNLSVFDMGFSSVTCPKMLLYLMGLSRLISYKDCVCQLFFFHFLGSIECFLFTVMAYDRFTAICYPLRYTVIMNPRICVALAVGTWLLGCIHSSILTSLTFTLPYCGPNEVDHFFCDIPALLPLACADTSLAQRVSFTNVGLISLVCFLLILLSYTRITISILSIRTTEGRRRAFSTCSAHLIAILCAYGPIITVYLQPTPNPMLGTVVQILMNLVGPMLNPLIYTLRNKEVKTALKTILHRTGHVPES
Summary of the method: as §1

Measured: odorant receptor agonist call;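 note: active if original authors judged signal statistically different from baseline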

CCCC(S)CCOC(C)=O (centres undefined)
inactive: all assays above
